For 7 molecules, Activity results are on record in ChEMBL document CHEMBL1151227, “Hyperjovinols A and B: Two new phloroglucinol derivatives from Hypericum jovis with antioxidant activity in cell cultures” (J Nat Prod, 2004).

Data set [1] in a line: Cytotoxicity against human skin fibroblasts assessed as cell viability by trypan blue exclusion assay relative to control. In kind it is cell-based. Particulars: fibroblast. In short, it runs like this:
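Normal human skin fibroblasts (lab-derived) grown in MEM with 10% FBS to confluency, then exposed to compounds (diluted from DMSO into medium) for 4 h. Viability was judged against untreated cells by Trypan Blue exclusion, with microscopic inspection for cytotoxicity.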

In data set [2] the test system is Fibroblast. The experiment in a line: Inhibition of endogenous ROS production in human skin fibroblast assessed as DCF-fluorescence at 10 uM after 4 hrs by DCFH-DA assay relative to control. The arrangement: scale not given: the % may be the effect or the level left.
The test system of data set [3] is Fibroblast. The experiment in a line: Inhibition of endogenous ROS production in human skin fibroblast assessed as DCF-fluorescence at 100 uM after 4 hrs by DCFH-DA assay relative to control. Set-up: scale not given: the % may be the effect or the level left.

Regarding `CC(C)=CCCC1(C)CCc2c(O)cc(O)c(C(=O)C(C)C)c2O1` (stereo not given), the figures for the Activity entry (in data set [1]; in the data set on Fibroblast [2]; with Fibroblast [3]) were “Non-toxic”, 81.5% and 73%, respectively.
Taken in the same sequence, the figures for `CC(C)=CCCC1(C)CCc2c(cc(O)c(C(=O)C(C)C)c2O)O1` (stereo not given) were “Non-toxic”, 94.1% and 62.4%.
`CC(C)=CCC/C(C)=C/COc1cc(O)c(C(=O)C(C)C)c(O)c1`: the Activity entry was “Non-toxic” in data set [1], 92.2% with Fibroblast [2] and 61.5% with Fibroblast [3].
Taken in the same sequence, the figures for `CC(C)=CCC/C(C)=C/Cc1c(O)cc(O)c(C(=O)C(C)C)c1O` were “Non-toxic”, 79.4% and 50.8%.
On the same counts, the results for `CC(C)=CCCC(C)(O)CCc1c(O)cc(O)c(C(=O)C(C)C)c1O` (stereo not given) [HYPERJOVINOL A] are “Non-toxic”, 76.1% and 49.2%.
On the same counts, the results for `CC(C)C(=O)c1c(O)cc2c(c1O)C[C@@H]1C(C)(C)CCC[C@@]1(C)O2` [HYPERJOVINOL B] are “Non-toxic”, 89.7% and 57.1%.
As for `Cc1c(C)c2c(c(C)c1O)CCC(C)(C(=O)O)O2` (stereo not given) [TROLOX], the Activity is reported as 81.4% in the data set with Fibroblast [2] and 55.2% in the data set with Fibroblast [3].
